ChEMBL document CHEMBL1123430, “Potential tumor- or organ-imaging agents. 26. Polyiodinated 2-substituted triacylglycerols as hepatographic agents” (J Med Chem, 1986)

Tests used:
[1] = system: Rattus norvegicus; assay: Distribution of radioactivity of radiolabeled compound in heart of female rats 30 minutes after intravenous administration; format: ADME, organism-based; conditions: in vivo, 0.5 h
[2] = system: Rattus norvegicus; assay: Distribution of radioactivity of radiolabeled compound in blood of female rats 5 minutes after intravenous administration; format: ADME, organism-based; conditions: in vivo
[3] = system: Rattus norvegicus; assay: Polyacrylamide Gel Electrophoresis (PAGE) analysis of rat plasma 5 minutes after intravenous administration of radiolabeled compound at in high density lipoprotein; format: functional, organism-based
Summary of the method: (§1)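 ¹²⁵I-labeled compound, radioiodinated by exchange in a pivalic acid melt, solubilized in normal saline with Tween 20 and given iv to adult female Sprague–Dawley rats (200–250 g), 5–30 μCi/animal, 3–4 rats per time point. Plasma was run on polyacrylamide gels. Gels were sectioned and gamma counted. Radioactivity per band (stacking gel, LDL, HDL, albumin, below albumin) is given as % of total applied; mean ± SEM, n = 3-5.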

[4] = system: Rattus norvegicus; assay: Distribution of radioactivity of radiolabeled compound in lung of female rats 5 minutes after intravenous administration; format: ADME, organism-based; conditions: in vivo
[5] = system: Rattus norvegicus; assay: Polyacrylamide Gel Electrophoresis (PAGE) analysis of rat plasma 5 minutes after intravenous administration of radiolabeled in stacking gel; format: functional, organism-based; summary of the method: as §1
[6] = system: Rattus norvegicus; assay: Distribution of radioactivity of radiolabeled compound in kidney of female rats 5 minutes after intravenous administration; format: ADME, organism-based; conditions: in vivo
[7] = system: Rattus norvegicus; assay: Distribution of radioactivity of radiolabeled compound in lung of female rats 30 minutes after intravenous administration; format: ADME, organism-based; conditions: in vivo, 0.5 h
[8] = system: Rattus norvegicus; assay: Distribution of radioactivity of radiolabeled compound in liver of female rats 5 minutes after intravenous administration; format: ADME, organism-based; conditions: in vivo
[9] = system: Rattus norvegicus; assay: Polyacrylamide Gel Electrophoresis (PAGE) analysis of rat plasma 5 minutes after intravenous administration of radiolabeled compound in stacking gel; format: functional, organism-based; summary of the method: as §1
[10] = system: Rattus norvegicus; assay: Polyacrylamide Gel Electrophoresis (PAGE) analysis of rat plasma 5 min after intravenous administration of radiolabeled compound concentration of albumin; format: functional, organism-based
Summary of the method: (§2)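 Gels were sectioned and counted in a γ counter. Radioactivity in each band (stacking gel, LDL, HDL, albumin, below albumin) is expressed as a percentage of the total radioactivity applied to the gel, ± SEM, n = 3-5.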

[11] = system: Rattus norvegicus; assay: Distribution of radioactivity of radiolabeled compound in heart of female rats 5 minutes after intravenous administration; format: ADME, organism-based; conditions: in vivo
[12] = system: Rattus norvegicus; assay: Distribution of radioactivity of radiolabeled compound in kidney of female rats 30 minutes after intravenous administration; format: ADME, organism-based; conditions: in vivo, 0.5 h
[13] = system: Rattus norvegicus; assay: Polyacrylamide Gel Electrophoresis (PAGE) analysis of rat plasma 5 minutes after intravenous administration of radiolabeled compound (below albumin ); format: functional, organism-based; summary of the method: as §1
[14] = system: Rattus norvegicus; assay: Polyacrylamide Gel Electrophoresis (PAGE) analysis of rat plasma 30 min after intravenous administration of radiolabeled compound at in high density; format: functional, organism-based; summary of the method: as §2
[15] = system: Rattus norvegicus; assay: Distribution of radioactivity of radiolabeled compound in blood of female rats 30 minutes after intravenous administration; format: ADME, organism-based; conditions: in vivo, 0.5 h
[16] = system: Rattus norvegicus; assay: Polyacrylamide Gel Electrophoresis (PAGE) analysis of rat plasma 30 min after intravenous administration of radiolabeled compound in albumin; format: functional, organism-based; summary of the method: as §2
[17] = system: Rattus norvegicus; assay: Distribution of radioactivity of radiolabeled compound in liver of female rats 30 minutes after intravenous administration; format: ADME, organism-based; conditions: in vivo, 0.5 h
[18] = system: Rattus norvegicus; assay: Polyacrylamide Gel Electrophoresis (PAGE) analysis of rat plasma 30 min after intravenous administration of radiolabeled compound in low density lipoprotein; format: functional, organism-based; summary of the method: as §2
[19] = system: Rattus norvegicus; assay: Polyacrylamide Gel Electrophoresis (PAGE) analysis of rat plasma 5 minutes after intravenous administration of radiolabeled compound in low-density lipoprotein; format: functional, organism-based; summary of the method: as §1
[20] = system: Rattus norvegicus; assay: Polyacrylamide Gel Electrophoresis (PAGE) analysis of rat plasma 30 min after intravenous administration of radiolabeled compound ( below albumin); format: functional, organism-based; summary of the method: as §2
[21] = system: Rattus norvegicus; assay: Polyacrylamide Gel Electrophoresis (PAGE) analysis of rat plasma 5 minutes after intravenous administration of radiolabeled compound (below albumin); format: functional, organism-based; summary of the method: as §1
[22] = system: Rattus norvegicus; assay: Polyacrylamide Gel Electrophoresis (PAGE) analysis of rat plasma 30 min after intravenous administration of radiolabeled compound in low-density lipoprotein; format: functional, organism-based; summary of the method: as §2
[23] = system: Rattus norvegicus; assay: Percentage […]/CH3OH extract of the radiolabeled compound in rat plasma 30 minutes after iv administration; format: functional
Summary of the method: (§3)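 Liver and plasma were taken at 5 or 30 min. Plasma was extracted by a modified Folch procedure, and liver was homogenized and extracted. Extracts were run on TLC in hexane/ethyl acetate (5:2) for esters or THF/hexane (1:1) for acids, with unlabeled compound as reference. Plates were cut into 1-cm strips and counted. Values are percent ± SEM, n = 3-5.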

[24] = system: Rattus norvegicus; assay: Polyacrylamide Gel Electrophoresis (PAGE) analysis of rat plasma 5 min after intravenous administration of radiolabeled compound in low-density lipoprotein; format: functional, organism-based; summary of the method: as §1
[25] = system: Rattus norvegicus; assay: Polyacrylamide Gel Electrophoresis (PAGE) analysis of rat plasma 30 minutes after intravenous administration of radiolabeled compound concentration of stacking gel; format: functional, organism-based; summary of the method: as §2
[26] = system: Rattus norvegicus; assay: Percentage […]/CH3OH extract of the radiolabeled compound in rat plasma 5 minutes after iv administration; format: functional; summary of the method: as §3
[27] = system: Rattus norvegicus; assay: Polyacrylamide Gel Electrophoresis (PAGE) analysis of rat plasma 5 minutes after intravenous administration of radiolabeled compound in high density lipoprotein; format: functional, organism-based; summary of the method: as §1
[28] = system: Rattus norvegicus; assay: Polyacrylamide Gel Electrophoresis (PAGE) analysis of rat plasma 30 min after intravenous administration of radiolabeled compound at concentration of high density; format: functional, organism-based; summary of the method: as §2
[29] = system: Rattus norvegicus; assay: Percentage […]/CH3OH extract of the radiolabeled compound in rat liver 30 minutes after iv administration; format: functional; summary of the method: as §3
[30] = system: Rattus norvegicus; assay: Percentage […]/CH3OH extract of the radiolabeled compound in rat liver 5 minutes after iv administration; format: functional; summary of the method: as §3
[31] = system: Rattus norvegicus; assay: Polyacrylamide Gel Electrophoresis (PAGE) analysis of rat plasma 5 min after intravenous administration of radiolabeled compound in albumin; format: functional, organism-based; summary of the method: as §2
[32] = system: Rattus norvegicus; assay: Percentage parent compound in rat plasma 5 minutes after iv administration of the radiolabeled compound by thin-layer chromatography; format: functional; summary of the method: as §3
[33] = system: Rattus norvegicus; assay: Percentage parent compound in rat liver 5 minutes after iv administration of the radiolabeled compound by thin-layer chromatography; format: functional; summary of the method: as §3
[34] = system: Rattus norvegicus; assay: Percentage parent compound in rat plasma 30 minutes after iv administration of the radiolabeled compound by thin-layer chromatography; format: functional; summary of the method: as §3
[35] = system: Rattus norvegicus; assay: Percentage parent compound in rat liver 30 minutes after iv administration of the radiolabeled compound by thin-layer chromatography; format: functional; summary of the method: as §3
[36] = system: Rattus norvegicus; assay: Polyacrylamide Gel Electrophoresis (PAGE) analysis of rat plasma 30 min after intravenous administration of radiolabeled compound in stacking gel; format: functional, organism-based; summary of the method: as §2
[37] = system: Rattus norvegicus; assay: Polyacrylamide Gel Electrophoresis (PAGE) analysis of rat plasma 30 minutes after intravenous administration of radiolabeled compound in high density lipoprotein; format: functional, organism-based; summary of the method: as §2
[38] = system: Rattus norvegicus; assay: Polyacrylamide Gel Electrophoresis (PAGE) analysis of rat plasma 30 min after intravenous administration of radiolabeled compound (below albumin); format: functional, organism-based; summary of the method: as §2
[39] = system: Rattus norvegicus; assay: Polyacrylamide Gel Electrophoresis (PAGE) analysis of rat plasma 5 min after intravenous administration of radiolabeled compound (below albumin); format: functional, organism-based; summary of the method: as §2
[40] = system: Rattus norvegicus; assay: Distribution of radioactivity of radiolabeled compound in heart of female rats 30 minutes after intravenous administration at; format: ADME, organism-based; conditions: in vivo, 0.5 h
[41] = system: Rattus norvegicus; assay: Polyacrylamide Gel Electrophoresis (PAGE) analysis of rat plasma 30 minutes after intravenous administration of radiolabeled compound in albumin; format: functional, organism-based; summary of the method: as §2
[42] = system: Rattus norvegicus; assay: Polyacrylamide Gel Electrophoresis (PAGE) analysis of rat plasma 30 minutes after intravenous administration of radiolabeled compound (below albumin ); format: functional, organism-based; summary of the method: as §2
[43] = system: Rattus norvegicus; assay: Polyacrylamide Gel Electrophoresis (PAGE) analysis of rat plasma 30 minutes after intravenous administration of radiolabeled compound in low-density lipoprotein; format: functional, organism-based; summary of the method: as §2

Dose [1] [%] | Dose [2] [%] | Dose [4] [%] | Dose [6] [%] | Dose [7] [%] | Dose [8] [%] | Dose [11] [%] | Dose [12] [%] | Dose [15] [%] | Dose [17] [%] | Compound | Concentration [9] [%] | Concentration [13] | Concentration [16] | Concentration [19] [%] | Concentration [21] | Concentration [22] | Activity [23] [%] | Concentration [25] | Concentration [27] | Concentration [31] | further results
0.72 | 5.44 | 1.49 | 4.62 | 1.07 | 0.87 | 1.09 | 5.82 | 2.41 | 0.5 | Nc1c(I)cc(I)c(CC(=O)O)c1I | 1.7 | 5.5 | 83.6 | 1 | – | – | – | – | – | – | Concentration [3]: 15.8%; Concentration [5]: 1.7%; Concentration [10]: 76; Concentration [14]: 7.3%; Concentration [18]: 0.4; Concentration [20]: 7
1.92 | 6.04 | 1.15 | 0.65 | 0.97 | 2.16 | 0.6 | 0.65 | 3.73 | 4.6 | CCCCCCCCCCCCCCCC(=O)OCC(COC(=O)CCCCCCCCCCCCCCC)OC(=O)C(CC)Cc1c(I)cc(I)c(N)c1I (configuration not stated) | 4.6 | 3 | 5.4 | – | 3 | 27.5 | 92.2 | 7.1 | 52.6 | 4.4 | Concentration [24]: 35.1; Activity [26]: 85.7%; Concentration [28]: 54.1; Activity [29]: 79.7%; Activity [30]: 84.4%
– | 2.5 | 3.16 | 0.42 | 1.72 | 4.07 | 0.49 | 1.29 | 1.42 | 5.97 | CCCCCCCCCCCCCCCC(=O)OCC(COC(=O)CCCCCCCCCCCCCCC)OC(=O)CCCCCCCCCCCCCCCCc1c(I)cc(I)c(N)c1I | 4.6 | – | 44.6 | 12.6 | – | 8.6 | 71.3 | – | 48.1 | 32.1 | Activity [32]: 32.6%; Activity [33]: 24%; Activity [34]: 23.8%; Activity [35]: 40.8%; Concentration [36]: 10.9; Activity [26]: 83.8%; Concentration [37]: 27%; Concentration [38]: 9; Concentration [39]: 2.7; Dose [40]: 0.74%; Activity [29]: 47.2%; Activity [30]: 44.3%
1.01 | 2.25 | 1.11 | 0.48 | 0.84 | 6.3 | 1.06 | 1.01 | 1.23 | 4.37 | Nc1c(I)cc(I)c(CCCCCCCCCCCCCCCCC(=O)O)c1I | 5.2 | – | – | 4.7 | 3.5 | – | – | 7.6 | 26.6 | 60 | Concentration [41]: 60.6; Concentration [42]: 10%; Concentration [37]: 18.5%; Concentration [43]: 3.2%
